Data set [1] concerns the target Melanin-concentrating hormone receptor 1 (Homo sapiens, UniProt Q99705). Briefly: Antagonist activity against human MCH1 receptor stably-expressed in CHO cells by Gal4/Elk1-Luc reporter assay. The data set is classed as functional, cell-based. Summed up:
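Human MCHR1 antagonism read out in CHO cells carrying a Gal4/Elk1 luciferase reporter. IC50 values are averages of 2-3 experiments.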
A general note: Reporter assays use an easily measured gene product as a stand-in for the process of interest.

A short description of data set [2]: Oral bioavailability in rat at 3 mg/kg, iv and 10 mg/kg, po. The data set is classed as ADME, organism-based. The following applies: in vivo. A digest of the protocol:
(§1)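 Rat PK. Dosed in 20% DMSO/21% Solutol in 10 mM MSA (final concentration), n = 2. IV dose 3 mg/kg, PO dose 10 mg/kg. Plasma drug levels measured by LC-MS/MS. Half-life taken from the IV dosing.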

A short description of data set [3]: Volume of distribution in rat at 3 mg/kg, iv and 10 mg/kg, po. The following applies: in vivo, read-out: Vss. The data set is classed as ADME, organism-based. Summed up: as §1
A short description of data set [4]: Half life in rat at 3 mg/kg, iv. The settings on record: in vivo. In kind it is ADME, organism-based. Also on record: dose 3 mg/kg, route intravenous. A digest of the protocol:
as §1

The nature of data set [5]: Total clearance in rat at 3 mg/kg, iv and 10 mg/kg, po. The settings on record: in vivo. In kind it is ADME, organism-based. A digest of the protocol:
as §1

The subject of data set [6] is Mus musculus. As to the kind of experiment: Reduction in body weight of DIO AKR/J mouse relative to control at 1 mg/kg/day, po after 21 days. Also on record: scale not given: the % may be the effect or the level left. The data set is classed as functional. Summed up:
(§2)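 Diet-induced obese AKR/J mice on a high-fat diet (58% kcal fat). Oral dosing once daily for 21 days. Weight change expressed as percentage of pretreatment body weight for each group. Vehicle group and rimonabant (CB1 inverse agonist) used as controls. Mean ± SEM.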

Data set [7] concerns Mus musculus. Briefly: Reduction in body weight of DIO AKR/J mouse relative to control at 10 mg/kg/day, po after 21 days. The data set is classed as functional. Also on record: scale not given: the % may be the effect or the level left. A digest of the protocol:
as §2

Data set [8] has as its system Mus musculus. Briefly: Reduction in body weight of DIO AKR/J mouse relative to control at 3 mg/kg/day, po after 21 days. In kind it is functional. Also on record: scale not given: the % may be the effect or the level left. Summed up:
as §2

Data set [9] can be described thus: Dissociation constant, pKa of the compound. The data set is classed as physicochemical.

Melanin-concentrating hormone receptor 1, sequence (Q99705 whole entry, the tested form may be a part): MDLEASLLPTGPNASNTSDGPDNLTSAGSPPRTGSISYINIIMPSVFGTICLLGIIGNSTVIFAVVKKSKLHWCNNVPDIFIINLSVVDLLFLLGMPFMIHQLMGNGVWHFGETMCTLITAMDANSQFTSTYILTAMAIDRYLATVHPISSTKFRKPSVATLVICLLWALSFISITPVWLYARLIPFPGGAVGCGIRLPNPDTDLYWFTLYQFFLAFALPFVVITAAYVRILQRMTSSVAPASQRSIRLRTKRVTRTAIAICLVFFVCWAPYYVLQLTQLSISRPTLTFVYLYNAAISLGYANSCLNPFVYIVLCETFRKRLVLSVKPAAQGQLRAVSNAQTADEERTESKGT

In general, IC50 refers to the concentration that gives 50% inhibition. As to `O=C(O)c1ccc2cc(-n3cnc4cc(-c5ccc(Cl)cc5)sc4c3=O)ccc2c1`, the IC50 in data set [1] is greater than 10000 nM.

Compound `O=C(NCCCN1CCCC1)c1ccc2cc(-n3cnc4cc(-c5ccc(Cl)cc5)sc4c3=O)ccc2c1` gave an IC50 in data set [1] of 1410 nM.

In data set [1], `CN(C)Cc1cc2cc(-n3cnc4cc(-c5ccc(Cl)cc5)sc4c3=O)ccc2s1` yielded an IC50 of 1.3 nM.

In data set [1], `Cn1c(CN2CCCC2)cc2cc(-n3cnc4cc(-c5ccc(Cl)cc5)sc4c3=O)ccc21` gave an IC50 of 1.1 nM.

`O=c1c2sc(-c3ccc(Cl)cc3)cc2ncn1-c1ccc2c(c1)CCC(CN1CCCC1)C2` (stereo not given): the IC50 in [1] amounted to 1.3 nM.

`CN(C)CC1CCc2cc(-n3cnc4cc(-c5ccc(Cl)cc5)sc4c3=O)ccc2C1` (stereo not given) registered an IC50 in [1] of 1.1 nM.

Broadly, the bioavailability is dose-corrected exposure relative to a reference, in per cent. What is called half-life is the time in which the quantity being followed falls by half. For the compound `CN(C)CC1=Cc2ccc(-n3cnc4cc(-c5ccc(Cl)cc5)sc4c3=O)cc2CC1`, the bioavailability in data set [2] came to 67%. In addition, in data set [3], the Vd worked out at 16 L/kg. Besides, in [4], the half-life is 3 h. In data set [5], this compound showed a clearance of 80 mL/min/kg. The IC50 in [1] is 2.7 nM.

On to `CN1CCN(Cc2cc3cc(-n4cnc5cc(-c6ccc(Cl)cc6)sc5c4=O)ccc3s2)CC1`, for which the Activity in the data set with Mus musculus [6] came to 1.1%; with Mus musculus [7], 11.8%; in the data set with Mus musculus [8], 3.2%. Besides, in data set [2], the bioavailability is 66%. Also, the Vd in [3] was 20.4 L/kg. The same compound had a half-life in [4] of 9.1 h. In [5], this compound registered a clearance of 39 mL/min/kg. The IC50 in data set [1] was 5.7 nM.

The compound `O=c1c2sc(-c3ccc(Cl)cc3)cc2ncn1-c1ccc2oc(CN3CCCC3)cc2c1` yielded a bioavailability in data set [2] of 21%. Further, the Vd in data set [3] was 8.5 L/kg. In [4], this compound gave a half-life of 1.6 h. In [5], this compound returned a clearance of 115 mL/min/kg. Besides, half-maximal inhibition in data set [1] (IC50) required 1.1 nM.

With `O=c1c2sc(-c3ccc(Cl)cc3)cc2ncn1-c1ccc2c(c1)CCC(CN1CCCC1)=C2`, in data set [2], the bioavailability was found to be 57%. Further, the Vd in [3] came to 15.7 L/kg. Further, in [4], the half-life was 11 h. In data set [5], this compound displayed a clearance of 21.2 mL/min/kg. The IC50 in data set [1] came to 0.87 nM.

Turning to `O=c1c2sc(-c3ccc(Cl)cc3)cc2ncn1-c1ccc2sc(CN3CCN(c4ccccc4)CC3)cc2c1`, in data set [1], the IC50 was found to be 29 nM.

Compound `O=c1c2sc(-c3ccc(Cl)cc3)cc2ncn1-c1ccc2cc(CO)ccc2c1` displayed an IC50 in data set [1] of 31.6 nM.

Regarding `COC[C@H]1CCCN1Cc1cc2cc(-n3cnc4cc(-c5ccc(Cl)cc5)sc4c3=O)ccc2n1C`, the midpoint of inhibition in [1], the IC50, lay at 1.4 nM.

`O=c1c2sc(-c3ccc(Cl)cc3)cc2ncn1-c1ccc2sc(CN3CC[C@@H](O)C3)cc2c1` had a bioavailability in [2] of 36.1%. The Vd in data set [3] was found to be 3.6 L/kg. The compound also gave a half-life in [4] of 2.1 h. In addition, the clearance in data set [5] is 30.8 mL/min/kg. The compound further displayed an IC50 in [1] of 2.5 nM.

`O=C(NCCN1CCCC1)c1ccc2cc(-n3cnc4cc(-c5ccc(Cl)cc5)sc4c3=O)ccc2c1` registered an IC50 in data set [1] of 5 nM.

In data set [1], `COC[C@H]1CCCN1Cc1cc2cc(-n3cnc4cc(-c5ccc(Cl)cc5)sc4c3=O)ccc2o1` had an IC50 of 9.5 nM.

The pKa is the pH at which an ionisable group is half protonated. In [9], `O=c1c2sc(-c3ccc(Cl)cc3)cc2ncn1-c1ccc2sc(CN3CCCCC3)cc2c1` yielded a pKa of 8.29. Moreover, the IC50 in [1] is 2 nM.

`O=c1c2sc(-c3ccc(Cl)cc3)cc2ncn1-c1ccc2cc(CN3CCCCC3)ccc2c1`: in data set [1], half-maximal inhibition (IC50) required 0.39 nM.

On to `O=c1c2sc(-c3ccc(Cl)cc3)cc2ncn1-c1ccc2sc(CN3CCCC3)cc2c1`, for which the IC50 in [1] worked out at 0.91 nM.

In turn, `O=c1c2sc(-c3ccc(Cl)cc3)cc2ncn1-c1ccc2c(c1)CCC(CN1CCCCC1)=C2` registered an IC50 in data set [1] of 0.75 nM.

Compound `O=c1c2sc(-c3ccc(Cl)cc3)cc2ncn1-c1ccc2c(c1)CCC(CN1CCCCC1)C2` (stereo not given) showed an IC50 in [1] of 3.1 nM.

Consider `O=c1c2sc(-c3ccc(Cl)cc3)cc2ncn1-c1ccc2sc(CN3CCC(c4ccccc4)CC3)cc2c1`, for which, in data set [2], the bioavailability was 27.9%. Besides, the Vd in data set [3] amounted to 0.6 L/kg. For the same compound, the half-life in data set [4] was 5.9 h. The compound also registered a clearance in data set [5] of 2.9 mL/min/kg. The pKa in data set [9] amounted to 7.91. This compound returned an IC50 in data set [1] of 5.7 nM.

Take `O=c1c2sc(-c3ccc(Cl)cc3)cc2ncn1-c1ccc2ccccc2c1`: the IC50 in data set [1] is greater than 10000 nM.

Compound `O=c1c2sc(-c3ccc(Cl)cc3)cc2ncn1-c1ccc2sc(CN3CCOCC3)cc2c1` registered an IC50 in data set [1] of 38 nM.

In the data set on Mus musculus [7], `Cc1c(C(=O)NN2CCCCC2)nn(-c2ccc(Cl)cc2Cl)c1-c1ccc(Cl)cc1` [RIMONABANT] gave an Activity of 8.4%.

In turn, `O=C(c1ccc2cc(-n3cnc4cc(-c5ccc(Cl)cc5)sc4c3=O)ccc2c1)N1CCCC1` came in with an IC50 in [1] greater than 10000 nM.

The record behind these values is ChEMBL document CHEMBL1137353, “6-(4-chlorophenyl)-3-substituted-thieno[3,2-d]pyrimidin-4(3H)-one-based melanin-concentrating hormone receptor 1 antagonist” (J Med Chem, 2006).
